Measured values pooled from the literature.
Compare with care: the assays were run in different laboratories.
Observed: enzyme activity
Action: inhibitor
DYRK1B: Dual specificity tyrosine-phosphorylation-regulated kinase 1B (DYRK1B, Homo sapiens, UniProt Q9Y463)
NUAK1: NUAK family SNF1-like kinase 1 (NUAK1, Homo sapiens, UniProt O60285)
Rock2: Rho-associated protein kinase 2 (Rock2, Rattus norvegicus, UniProt Q62868)

| target | method | concentration | remaining activity [%] | SMILES |
| --- | --- | --- | --- | --- |
| Mitogen-activated protein kinase kinase kinase 15 (MAP3K15, Homo sapiens, UniProt Q6ZN16) | – | 23.5 nM | 67 | Cc1ccc(C(=O)Nc2ccc(CN3CCN(C)CC3)c(C(F)(F)F)c2)cc1C#Cc1cnc2cccnn12 |
| DYRK1B | radiometric | 1 µM | 35 | COc1cccc(Nc2nc3cc(C(=O)O)ccc3c3cnccc23)c1 |
| NUAK1 | radiometric | 1 µM | 82 | Cc1nn(CC(F)(F)F)cc1Nc1ncc(C2CC2)c(NCCCNC(=O)C2CCC2)n1 |
| Rock2 | – | 10 µM | -1 | CCCOc1ccc(OC)c(F)c1C(=O)c1ccc(C(=O)N[C@@H]2CNC[C@H]2NC(=O)c2ccc3[nH]ncc3c2)cc1 |
| Rock2 | radiometric | 1 µM | 25 | Cc1cnc(NC2CCOCC2)nc1-n1cnc(C(=O)NC(CN)c2cc(F)cc(Cl)c2)c1 (stereo not drawn) |
| Dual specificity tyrosine-phosphorylation-regulated kinase 3 (DYRK3, Homo sapiens, UniProt O43781) | radiometric | 1 µM | 28 | COc1cccc(CCNc2nc3cc(C(=O)O)ccc3c3cncnc23)c1 |
| Inhibitor of nuclear factor kappa-B kinase subunit epsilon (IKBKE, Homo sapiens, UniProt Q14164) | radiometric | 1 µM | -2 | O=C(NCCCNc1nc(Nc2cccc(NC(=O)N3CCCC3)c2)ncc1Br)C1CCC1 |
| DYRK1B | radiometric | 1 µM | 112 | O=C(O)c1ccc2c(c1)nc(NCCc1cccc(Cl)c1)c1ccncc12 |
| NUAK1 | radiometric | 1 µM | 97 | Cc1nn(CC(F)(F)F)cc1Nc1ncc(C2CC2)c(NCc2ccc(S(N)(=O)=O)cc2)n1 |
